In brackets after ≈: the same amount, converted by molar mass. Starred links: 1 amine or outer side, 2 acyl side, 3 side chain; linkers in the order of their positions; H or OH if unused. Positions of bridges follow the written chain, without caps; N, C: chain ends. Non-standard residues stand in square brackets, D forms with d. Residues, ends and D or L forms follow the SMILES beside them. Chains are numbered I, II in the order given. Actinocin(1to9) = Cc1c2oc3c(C)ccc(C(=O)[*:2])c3nc-2c(C(=O)[*:1])c(N)c1=O; NMeV = CN[C@H](C(=O)O)C(C)C; Sar = CNCC(=O)O
What was measured:
KB = experiment: Cytotoxicity against human KB cells after 72 hrs by methylene blue assay; assay type: functional, cell-based
Procedure, shortened: (§1)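 Cells grown in RPMI-1640 at 37 °C under 5% CO2, seeded at 2880 cells/well and left 3 h before adding samples. Samples prepared at 1, 10, 40 and 100 μg/mL, then 3 days at 37 °C. Cells fixed in 10% formal saline, stained with 1% methylene blue in 0.01 M borate buffer, washed, and dye eluted with ethanol/0.1 M HCl (1:1). A650 read. IC50 is 50% absorbance reduction vs untreated cells.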

[1] = Cytotoxicity against human HepA cells after 72 hrs by methylene blue assay; assay type: functional, cell-based; procedure, shortened: as §1

Question: What does the source list for `CC(=O)O[C@@H]1C2=C(C)[C@@H](OC(=O)c3ccccc3)C[C@@]2(C(C)(C)O)[C@@H](O)[C@@H]2[C@]3(OC(C)=O)CO[C@@H]3C[C@H](OC(C)=O)[C@@]2(C)[C@H]1OC(=O)c1ccccc1`?
Answer: IC50 (KB): > 20 µg/mL; IC50 [1]: > 20 µg/mL

Question: Which results are given for `CC(=O)OC[C@H]1[C@H]2[C@H](O)[C@]3(C(C)(C)O)C[C@H](OC(C)=O)C(C)=C3[C@@H](OC(C)=O)[C@H](OC(C)=O)[C@]2(C)[C@@H](OC(C)=O)C[C@@H]1OC(C)=O`?
Answer: IC50 (KB): > 20 µg/mL; IC50 [1]: 2.7 µg/mL (≈ 4.12 µM)

Question: With `Cc1c2oc3c(C)ccc(C(=O)N[C@@H]4C(=O)N[C@H](C(C)C)C(=O)N5CCC[C@H]5C(=O)N(C)CC(=O)N(C)[C@@H](C(C)C)C(=O)O[C@@H]4C)c3nc-2c(C(=O)N[C@@H]2C(=O)N[C@H](C(C)C)C(=O)N3CCC[C@H]3C(=O)N(C)CC(=O)N(C)[C@@H](C(C)C)C(=O)O[C@@H]2C)c(N)c1=O` [DACTINOMYCIN] (I: T[dV]P[Sar][NMeV] / II: T[dV]P[Sar][NMeV]; ester I:1-I:C, II:1-II:C; linker I:N-II:N via Actinocin(1to9)) as the compound, how does the IC50 [1] read?
Answer: 0.01 µg/mL (≈ 0.00797 µM)

Question: With `CO[C@@]12[C@H](COC(N)=O)C3=C(C(=O)C(C)=C(N)C3=O)N1C[C@@H]1N[C@@H]12` [MITOMYCIN] as the compound, how does the IC50 [1] read?
Answer: 0.01 µg/mL (≈ 0.0299 µM)

Question: For `CC(=O)O[C@H]1C(=O)[C@@]2(C)[C@H]([C@H](OC(=O)c3ccccc3)[C@]3(O)C[C@H](OC(=O)[C@H](O)[C@@H](NC(=O)c4ccccc4)c4ccccc4)C(C)=C1C3(C)C)[C@]1(OC(C)=O)CO[C@@H]1C[C@@H]2O` [PACLITAXEL], which IC50 (KB) is on record?
Answer: < 0.1 µg/mL

Question: What about the IC50 [1] of the same compound?
Answer: < 0.1 µg/mL

Question: Which IC50 (KB) does the source give for `CC(=O)OC[C@H]1[C@H]2[C@H](O)[C@]3(C(C)(C)O)C[C@H](OC(C)=O)C(C)=C3[C@@H](O)[C@H](OC(C)=O)[C@]2(C)[C@@H](OC(C)=O)C[C@@H]1OC(C)=O` [TAXUMAIRO U] here?
Answer: 10.3 µg/mL (≈ 16.8 µM)

Question: What about the IC50 [1] of the same compound?
Answer: 0.3 µg/mL (≈ 0.49 µM)

Question: Which IC50 (KB) does the source give for `CC(=O)OC[C@H]1[C@H]2[C@H](O)[C@]3(C(C)(C)O)C[C@H](O)C(C)=C3[C@@H](O)[C@H](OC(C)=O)[C@]2(C)[C@@H](OC(C)=O)C[C@@H]1OC(C)=O` [TAXUMAIROL V] here?
Answer: 3.9 µg/mL (≈ 6.83 µM)

Question: And the IC50 [1]?
Answer: 1.6 µg/mL (≈ 2.8 µM)

Question: For `CC(=O)O[C@@H]1C2=C(C)[C@@H](O)C[C@@]2(C(C)(C)O)[C@@H](OC(C)=O)[C@@H]2[C@]3(OC(C)=O)CO[C@@H]3C[C@H](OC(C)=O)[C@@]2(C)[C@H]1O` [TAXUMAIROL W], which IC50 (KB) is on record?
Answer: > 20 µg/mL

Question: What about the IC50 [1] of the same compound?
Answer: 7 µg/mL (≈ 12.3 µM)

Reference: ChEMBL document CHEMBL1155730, “Taxane diterpenoids from the stem bark of Taxus mairei” (J Nat Prod, 2001)
